Among the data in ChEMBL document CHEMBL5653631, “A Potent and Selective ULK1 Inhibitor Suppresses Autophagy and Sensitizes Cancer Cells to Nutrient Stress” (iScience, 2018) are inhibition and fold change (FC) values, retold here.

In experiment [1] the target is Tyrosine-protein kinase CSK (Homo sapiens) (UniProt P41240). Description: Inhibition of human recombinant CSK at 40 nM in presence of ATP by radiometric assay relative to control.
Experiment [2] has as its target T1, Protein kinase C epsilon type (Homo sapiens) (UniProt Q02156).
T1 sequence (whole entry): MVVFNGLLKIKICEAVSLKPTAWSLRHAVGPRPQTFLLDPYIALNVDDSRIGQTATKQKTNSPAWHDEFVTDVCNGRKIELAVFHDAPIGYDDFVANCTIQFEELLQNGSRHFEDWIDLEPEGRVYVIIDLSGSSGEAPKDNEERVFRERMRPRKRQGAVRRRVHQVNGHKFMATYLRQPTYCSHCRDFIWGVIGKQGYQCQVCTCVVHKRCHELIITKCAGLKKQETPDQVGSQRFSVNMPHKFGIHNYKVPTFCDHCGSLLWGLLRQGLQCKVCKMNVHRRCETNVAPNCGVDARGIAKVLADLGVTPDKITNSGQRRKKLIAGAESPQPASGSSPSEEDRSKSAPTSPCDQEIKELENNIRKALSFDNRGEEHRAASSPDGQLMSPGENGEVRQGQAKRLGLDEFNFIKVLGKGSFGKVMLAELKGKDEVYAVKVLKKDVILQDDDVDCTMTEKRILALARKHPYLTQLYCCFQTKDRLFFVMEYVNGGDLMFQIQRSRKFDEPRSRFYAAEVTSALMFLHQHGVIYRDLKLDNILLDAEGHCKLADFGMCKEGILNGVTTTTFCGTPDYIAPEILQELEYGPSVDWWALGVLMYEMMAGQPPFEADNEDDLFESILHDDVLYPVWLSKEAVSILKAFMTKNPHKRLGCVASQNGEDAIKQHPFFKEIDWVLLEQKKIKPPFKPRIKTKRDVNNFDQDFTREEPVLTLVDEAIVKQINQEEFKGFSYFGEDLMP
Description: Inhibition of human recombinant PKCe at 40 nM related to control ULK1.

The target in experiment [3] is Rhodopsin kinase GRK7 (Homo sapiens) (UniProt Q8WTQ7). The experiment can be described thus: Inhibition of human recombinant GPRK7 at 500 nM in presence of ATP by radiometric assay relative to control.
The target of experiment [4] is T2, Serine/threonine-protein kinase BRSK2 (Homo sapiens) (UniProt Q8IWQ3).
T2 sequence (whole entry): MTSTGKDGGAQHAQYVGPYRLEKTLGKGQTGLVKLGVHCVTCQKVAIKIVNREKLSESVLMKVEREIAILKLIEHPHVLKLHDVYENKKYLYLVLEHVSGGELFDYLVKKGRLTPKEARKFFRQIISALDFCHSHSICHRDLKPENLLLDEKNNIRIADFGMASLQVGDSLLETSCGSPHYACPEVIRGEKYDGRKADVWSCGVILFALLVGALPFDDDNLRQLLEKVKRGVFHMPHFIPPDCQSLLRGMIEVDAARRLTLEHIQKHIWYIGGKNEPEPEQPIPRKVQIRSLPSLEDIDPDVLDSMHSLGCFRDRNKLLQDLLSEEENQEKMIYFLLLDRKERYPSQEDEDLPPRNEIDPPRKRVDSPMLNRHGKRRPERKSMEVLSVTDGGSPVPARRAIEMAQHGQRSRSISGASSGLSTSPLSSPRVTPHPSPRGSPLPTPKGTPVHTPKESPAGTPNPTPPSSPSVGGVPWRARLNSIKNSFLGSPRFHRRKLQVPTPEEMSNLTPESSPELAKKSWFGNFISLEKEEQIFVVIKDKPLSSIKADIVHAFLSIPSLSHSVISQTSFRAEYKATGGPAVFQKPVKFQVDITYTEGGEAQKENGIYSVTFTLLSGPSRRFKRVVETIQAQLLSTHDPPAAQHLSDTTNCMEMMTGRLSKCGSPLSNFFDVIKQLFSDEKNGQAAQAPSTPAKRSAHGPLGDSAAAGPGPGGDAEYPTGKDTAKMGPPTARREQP
Description: Inhibition of human recombinant BRSK2 at 500 nM in presence of ATP by radiometric assay relative to control. The procedure, abridged:
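Recombinant human kinase panel (327 kinases) run as radiometric activity assays, each kinase in duplicate at one compound concentration. Activity remaining expressed relative to vehicle control; percent inhibition taken as 100% minus % activity remaining.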

Experiment [5] addresses Dual specificity protein kinase CLK2 (Homo sapiens) (UniProt P49760). The experiment can be described thus: Inhibition of human recombinant CLK2 at 500 nM in presence of ATP by radiometric assay relative to control.
In experiment [6] the target is Serine/threonine-protein kinase 26 (Homo sapiens) (UniProt Q9P289). Description: Inhibition of human recombinant MST4 at 15 nM related to control ULK1.
In experiment [7] the target is Proto-oncogene tyrosine-protein kinase ROS (Homo sapiens) (UniProt P08922). The experiment can be described thus: Inhibition of human recombinant ROS at 15 nM in presence of ATP by radiometric assay relative to control.
Experiment [8] deals with Wee1-like protein kinase (Homo sapiens) (UniProt P30291). Description: Inhibition of human recombinant Wee1 at 15 nM in presence of ATP by radiometric assay relative to control.
Experiment [9] addresses T3, Serine/threonine-protein kinase 17B (Homo sapiens) (UniProt O94768).
T3 sequence (whole entry): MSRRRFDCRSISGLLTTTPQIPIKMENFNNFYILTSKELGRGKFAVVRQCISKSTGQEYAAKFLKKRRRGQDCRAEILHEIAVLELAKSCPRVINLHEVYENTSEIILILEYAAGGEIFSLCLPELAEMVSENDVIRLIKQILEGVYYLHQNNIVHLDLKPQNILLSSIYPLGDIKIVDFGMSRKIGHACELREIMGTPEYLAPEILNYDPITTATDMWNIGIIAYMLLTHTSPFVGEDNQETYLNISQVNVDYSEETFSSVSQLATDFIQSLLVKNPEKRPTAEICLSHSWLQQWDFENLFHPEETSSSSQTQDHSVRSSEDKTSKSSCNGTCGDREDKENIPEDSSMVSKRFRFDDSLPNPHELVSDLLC
The experiment can be described thus: Inhibition of human recombinant DRAK2 at 15 nM related to control ULK1.

Chain of Wee1-like protein kinase (Homo sapiens) (P30291 whole entry, looked up): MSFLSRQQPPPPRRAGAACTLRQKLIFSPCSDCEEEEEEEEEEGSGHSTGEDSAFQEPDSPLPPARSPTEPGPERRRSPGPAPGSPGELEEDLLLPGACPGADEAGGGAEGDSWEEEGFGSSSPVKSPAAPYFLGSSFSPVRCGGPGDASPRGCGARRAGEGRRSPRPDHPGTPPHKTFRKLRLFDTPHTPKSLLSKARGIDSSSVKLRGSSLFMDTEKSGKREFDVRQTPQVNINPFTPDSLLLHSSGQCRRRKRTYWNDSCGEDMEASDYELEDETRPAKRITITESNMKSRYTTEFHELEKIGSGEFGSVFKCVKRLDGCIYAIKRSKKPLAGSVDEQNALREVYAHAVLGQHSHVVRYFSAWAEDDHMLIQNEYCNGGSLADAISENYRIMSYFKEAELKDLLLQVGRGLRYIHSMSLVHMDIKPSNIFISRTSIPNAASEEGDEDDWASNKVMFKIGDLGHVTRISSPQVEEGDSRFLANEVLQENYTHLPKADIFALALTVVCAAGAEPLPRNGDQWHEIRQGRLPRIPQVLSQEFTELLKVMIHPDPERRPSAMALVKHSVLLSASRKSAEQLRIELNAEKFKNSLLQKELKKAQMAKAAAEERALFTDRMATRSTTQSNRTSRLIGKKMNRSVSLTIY
Chain of Dual specificity protein kinase CLK2 (Homo sapiens) (P49760 whole entry, looked up): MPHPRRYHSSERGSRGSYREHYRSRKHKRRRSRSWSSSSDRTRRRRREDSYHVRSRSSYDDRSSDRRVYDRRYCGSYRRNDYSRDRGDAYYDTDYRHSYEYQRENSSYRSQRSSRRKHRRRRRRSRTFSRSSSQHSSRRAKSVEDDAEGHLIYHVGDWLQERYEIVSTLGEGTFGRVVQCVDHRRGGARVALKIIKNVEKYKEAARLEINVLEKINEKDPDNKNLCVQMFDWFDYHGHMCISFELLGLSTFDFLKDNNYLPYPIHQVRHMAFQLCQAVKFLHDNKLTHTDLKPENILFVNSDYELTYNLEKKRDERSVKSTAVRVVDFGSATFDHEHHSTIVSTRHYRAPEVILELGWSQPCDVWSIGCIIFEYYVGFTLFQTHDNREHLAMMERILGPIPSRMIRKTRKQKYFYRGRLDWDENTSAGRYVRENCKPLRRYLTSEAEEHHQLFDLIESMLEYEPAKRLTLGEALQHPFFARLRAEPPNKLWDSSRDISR
Chain of Rhodopsin kinase GRK7 (Homo sapiens) (Q8WTQ7 whole entry, looked up): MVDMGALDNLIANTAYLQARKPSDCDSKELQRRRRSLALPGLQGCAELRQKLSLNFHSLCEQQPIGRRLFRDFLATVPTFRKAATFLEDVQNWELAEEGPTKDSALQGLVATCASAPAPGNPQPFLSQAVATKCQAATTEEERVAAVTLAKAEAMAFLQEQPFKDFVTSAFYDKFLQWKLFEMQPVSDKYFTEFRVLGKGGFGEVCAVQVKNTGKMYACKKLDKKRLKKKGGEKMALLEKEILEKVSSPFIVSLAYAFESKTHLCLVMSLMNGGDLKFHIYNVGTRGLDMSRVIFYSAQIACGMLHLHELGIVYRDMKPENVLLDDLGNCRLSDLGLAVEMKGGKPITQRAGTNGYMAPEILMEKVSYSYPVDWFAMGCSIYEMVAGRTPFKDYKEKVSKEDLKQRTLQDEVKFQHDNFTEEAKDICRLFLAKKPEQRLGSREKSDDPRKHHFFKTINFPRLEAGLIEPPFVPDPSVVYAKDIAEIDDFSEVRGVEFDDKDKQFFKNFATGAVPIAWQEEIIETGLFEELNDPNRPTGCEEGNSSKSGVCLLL
Chain of Proto-oncogene tyrosine-protein kinase ROS (Homo sapiens) (P08922 whole entry): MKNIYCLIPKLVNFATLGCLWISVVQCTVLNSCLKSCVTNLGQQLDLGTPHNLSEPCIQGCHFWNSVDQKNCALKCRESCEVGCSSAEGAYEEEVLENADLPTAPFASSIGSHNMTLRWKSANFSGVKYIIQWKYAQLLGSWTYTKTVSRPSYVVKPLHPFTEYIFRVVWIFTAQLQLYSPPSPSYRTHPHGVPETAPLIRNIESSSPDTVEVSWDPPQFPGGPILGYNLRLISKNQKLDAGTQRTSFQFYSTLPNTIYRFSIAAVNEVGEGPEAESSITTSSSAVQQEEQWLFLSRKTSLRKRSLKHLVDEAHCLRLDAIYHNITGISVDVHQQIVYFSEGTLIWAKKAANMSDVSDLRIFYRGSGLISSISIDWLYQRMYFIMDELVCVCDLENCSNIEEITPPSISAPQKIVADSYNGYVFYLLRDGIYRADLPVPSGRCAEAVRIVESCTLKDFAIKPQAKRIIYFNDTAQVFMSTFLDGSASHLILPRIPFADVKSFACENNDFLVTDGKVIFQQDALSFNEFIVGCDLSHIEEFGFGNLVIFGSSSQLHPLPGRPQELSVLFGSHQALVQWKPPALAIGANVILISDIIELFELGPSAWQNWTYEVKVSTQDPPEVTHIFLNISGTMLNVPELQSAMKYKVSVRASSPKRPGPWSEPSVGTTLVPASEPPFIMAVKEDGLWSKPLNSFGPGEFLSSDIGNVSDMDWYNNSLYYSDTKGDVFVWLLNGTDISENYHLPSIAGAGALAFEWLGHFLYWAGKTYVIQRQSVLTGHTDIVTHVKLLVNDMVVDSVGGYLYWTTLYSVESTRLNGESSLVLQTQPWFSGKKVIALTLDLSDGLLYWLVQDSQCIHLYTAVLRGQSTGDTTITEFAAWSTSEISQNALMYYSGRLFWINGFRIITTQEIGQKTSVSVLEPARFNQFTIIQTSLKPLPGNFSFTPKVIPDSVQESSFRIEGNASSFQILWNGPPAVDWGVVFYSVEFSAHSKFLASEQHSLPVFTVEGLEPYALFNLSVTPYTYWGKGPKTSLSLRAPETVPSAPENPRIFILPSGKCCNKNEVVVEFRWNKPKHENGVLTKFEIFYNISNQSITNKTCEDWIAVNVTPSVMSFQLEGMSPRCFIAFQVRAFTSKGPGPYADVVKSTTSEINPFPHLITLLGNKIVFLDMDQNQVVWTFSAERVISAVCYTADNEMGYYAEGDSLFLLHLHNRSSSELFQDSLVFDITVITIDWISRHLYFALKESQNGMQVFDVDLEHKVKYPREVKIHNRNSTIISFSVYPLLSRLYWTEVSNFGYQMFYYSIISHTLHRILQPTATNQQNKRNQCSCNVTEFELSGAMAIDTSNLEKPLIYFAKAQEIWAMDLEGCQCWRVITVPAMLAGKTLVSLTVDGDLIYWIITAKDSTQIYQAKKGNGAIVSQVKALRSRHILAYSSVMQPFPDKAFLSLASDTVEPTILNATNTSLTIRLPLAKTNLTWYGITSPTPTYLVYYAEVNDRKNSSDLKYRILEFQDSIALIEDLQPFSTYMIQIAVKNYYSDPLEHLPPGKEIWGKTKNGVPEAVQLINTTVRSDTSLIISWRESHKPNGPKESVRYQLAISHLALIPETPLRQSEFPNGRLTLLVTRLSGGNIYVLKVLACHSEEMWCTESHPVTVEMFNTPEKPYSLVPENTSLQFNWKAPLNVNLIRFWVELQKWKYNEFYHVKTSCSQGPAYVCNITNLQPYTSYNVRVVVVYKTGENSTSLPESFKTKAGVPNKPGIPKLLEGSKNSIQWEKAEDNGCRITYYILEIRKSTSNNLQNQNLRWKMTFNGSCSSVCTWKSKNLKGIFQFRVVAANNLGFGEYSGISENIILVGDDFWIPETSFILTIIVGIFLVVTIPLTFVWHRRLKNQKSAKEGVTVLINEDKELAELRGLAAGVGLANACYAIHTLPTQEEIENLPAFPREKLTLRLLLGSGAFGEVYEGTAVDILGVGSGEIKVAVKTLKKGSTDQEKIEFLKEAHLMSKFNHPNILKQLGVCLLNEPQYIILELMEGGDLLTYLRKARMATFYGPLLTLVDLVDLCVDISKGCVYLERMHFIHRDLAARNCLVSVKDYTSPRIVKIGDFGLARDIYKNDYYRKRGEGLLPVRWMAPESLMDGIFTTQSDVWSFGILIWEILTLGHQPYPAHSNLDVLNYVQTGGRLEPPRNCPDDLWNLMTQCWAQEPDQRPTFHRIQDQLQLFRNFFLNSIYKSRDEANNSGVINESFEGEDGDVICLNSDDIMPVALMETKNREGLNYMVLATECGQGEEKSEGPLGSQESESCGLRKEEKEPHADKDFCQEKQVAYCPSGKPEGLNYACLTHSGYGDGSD
Chain of Tyrosine-protein kinase CSK (Homo sapiens) (P41240 2-450 limits assumed): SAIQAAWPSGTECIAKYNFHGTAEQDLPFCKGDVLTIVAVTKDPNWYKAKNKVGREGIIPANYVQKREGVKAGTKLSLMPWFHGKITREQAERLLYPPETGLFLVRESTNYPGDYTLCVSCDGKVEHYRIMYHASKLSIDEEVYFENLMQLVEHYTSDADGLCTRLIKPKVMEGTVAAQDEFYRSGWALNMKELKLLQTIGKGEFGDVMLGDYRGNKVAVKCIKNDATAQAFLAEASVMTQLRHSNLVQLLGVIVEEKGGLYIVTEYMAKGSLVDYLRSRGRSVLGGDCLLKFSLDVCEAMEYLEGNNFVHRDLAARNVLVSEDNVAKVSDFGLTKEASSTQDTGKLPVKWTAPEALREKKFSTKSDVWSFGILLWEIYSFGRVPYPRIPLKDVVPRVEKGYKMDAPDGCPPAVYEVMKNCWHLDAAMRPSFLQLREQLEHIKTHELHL
Chain of Serine/threonine-protein kinase 26 (Homo sapiens) (Q9P289 2-416 limits assumed): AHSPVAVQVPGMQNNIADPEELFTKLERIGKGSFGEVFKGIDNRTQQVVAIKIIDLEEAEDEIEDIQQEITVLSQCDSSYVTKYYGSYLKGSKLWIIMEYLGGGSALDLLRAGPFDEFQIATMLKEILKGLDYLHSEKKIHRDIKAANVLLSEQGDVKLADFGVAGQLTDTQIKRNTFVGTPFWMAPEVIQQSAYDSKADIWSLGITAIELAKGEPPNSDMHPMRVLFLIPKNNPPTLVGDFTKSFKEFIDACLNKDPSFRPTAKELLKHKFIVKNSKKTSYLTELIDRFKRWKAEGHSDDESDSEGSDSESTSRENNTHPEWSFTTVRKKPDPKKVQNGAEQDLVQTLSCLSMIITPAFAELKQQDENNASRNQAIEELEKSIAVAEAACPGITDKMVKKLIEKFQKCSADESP

Regarding `O=C(N[C@@H](C1CC1)C(F)(F)F)c1cc(-c2cnn3cc(-c4ccc(F)cc4)cnc23)cs1`, the inhibition in [1] was 0%. Besides, in experiment [2], the fold change (FC) came to 0.

With `CNC(=O)c1ccccc1Oc1nc(Nc2cc(OC)c(OC)c(OC)c2)ncc1Br`, the inhibition amounted to 10% in [3], 3% in [4] and 7% in experiment [5].

On to `CC(C)[C@H](NC(=O)c1cc(-c2cnn3cc(-c4ccc(OCCN5CCCCC5)cc4)cnc23)cs1)C(F)(F)F`, for which the fold change (FC) in [6] turned out to be 0; in [9], 0.78. In addition, the results for the inhibition in [7] and in experiment [8] were 0% and 15%, respectively.

For orientation: inhibition means the drop in the measured response relative to a control, in per cent.
